{
  "source": "paper PMC4484650",
  "about": "(Drug Design, Development and Therapy, 2015)",
  "key": {"[1]": {"conditions": "cited from earlier work; for half-life (T1/2): humans"}, "plasma proteins": {"tested_on": "plasma proteins", "conditions": "cited from earlier work"}, "[2]": {"assay_type": "in vivo, human (healthy men)", "conditions": "human"}, "[3]": {"experiment": "Rat mass balance and urine metabolite profile", "assay_type": "in vivo, Sprague Dawley rats", "conditions": "rat (Sprague Dawley), 50 mg/kg, urine 0–24 hours", "summary_of_the_method": "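Sprague Dawley rats received 50 mg/kg [14C]-test compound by gavage in ultrapure water. Urine, feces and cage wash were collected from 3 males and 3 females pre-dose and at 0–8, 8–24, 24–48 and 48–72 h. A second study collected urine from 3 males to 24 h. Radioactivity was counted by liquid scintillation as % of dose. Urinary analytes were measured by LC–MS/MS (50–24,750 ng/mL), with and without deconjugation (15 h, 37°C).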"}, "[4]": {"experiment": "Human mass balance and urine metabolite profile", "assay_type": "in vivo, human (healthy men)", "conditions": "60 mg, urine 0–120 hours", "summary_of_the_method": "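Open-label single-centre study in healthy young men. Each took one oral 5 mL solution of 60 mg [14C]-test compound (3.7 MBq), about 30 min after starting breakfast. Urine was collected in intervals to 120 h and feces in 24-h intervals to 120 h. Radioactivity was read by liquid scintillation and reported as % of dose. Urinary analytes were measured by LC–MS/MS (1–5,000 ng/mL) before and after β-glucuronidase/sulfatase deconjugation (15 h, 37°C).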"}, "[5]": {"experiment": "Rat plasma PK and plasma metabolite profile after oral [14C]-levomilnacipran", "assay_type": "in vivo, Sprague Dawley rats", "summary_of_the_method": "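Male Sprague Dawley rats were gavaged with 50 mg/kg [14C]-test compound. Aortic blood was drawn under isoflurane into lithium heparin, three rats per time, from 0.25 to 72 h (second study: 1–10 h). Plasma radioactivity was counted by liquid scintillation. Parent and N-desethyl metabolite were measured by LC–MS/MS (1–500 ng/mL), and conjugates after β-glucuronidase/sulfatase deconjugation. Cmax and AUC came from non-compartmental analysis.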"}, "[6]": {"experiment": "Monkey mass balance and urine metabolite profile", "assay_type": "in vivo, Macaca fascicularis monkeys", "conditions": "30 mg/kg, urine 0–24 hours"}, "[7]": {"conditions": "Sprague Dawley, rat, plasma, po, 50 mg/kg"}},
  "note": "Several values for one entry are separate records, joined by “and”; a condition that tells them apart may be missing. Equal values may be shown once. Read-outs that look alike come from different tables or passages of the source.",
  "data": [
    {"compound": "CNCC[C@H](Oc1cccc2ccccc12)c1cccs1", "note": "[duloxetine]", "values": [
      {"measurement": "Urinary excretion as unchanged (parent) drug", "setting": "[1]", "result": "less than 1%"},
      {"measurement": "half-life (T1/2)", "setting": "[1]", "result": 12, "unit": "h"},
      {"measurement": "plasma protein binding", "setting": "plasma proteins", "result": "greater than 90%"}
    ]},
    {"compound": "CCN(CC)C(=O)[C@@]1(c2ccccc2)C[C@H]1CN", "note": "[Levomilnacipran, levomilnacipran]", "values": [
      {"measurement": "Contribution to total radioactivity plasma exposure (area under the curve)", "setting": "[2]; 60 mg oral", "result": 45.1, "unit": "%"},
      {"measurement": "Contribution to total plasma radioactivity at peak plasma levels", "setting": "[2]; from average peak plasma concentrations", "result": 61.0, "unit": "%"},
      {"measurement": "Share of total plasma radioactivity", "setting": "[2]; within 12 hours of dosing", "result": 52.9, "unit": "%"},
      {"measurement": "AUC(0-inf)", "setting": "[2]; male, plasma, po, 60 mg", "result": 2090, "unit": "ng·h/mL"},
      {"measurement": "AUC(0-t)", "setting": "[2]; male, plasma, po, 60 mg", "result": 2060, "unit": "ng·h/mL"},
      {"measurement": "Cmax", "setting": "[2]; male, plasma, po, 60 mg", "result": 179, "unit": "ng/mL"},
      {"measurement": "Tmax", "setting": "[2]; male, plasma, po, 60 mg", "result": 2.75, "unit": "h"},
      {"measurement": "half-life", "setting": "[2]; male, plasma, po, 60 mg", "result": 10.4, "unit": "h"},
      {"measurement": "Mean urinary excretion of compound", "setting": "[3]", "result": "40.2 % of administered dose"},
      {"measurement": "Mean urinary excretion of compound", "setting": "[4]", "result": "58.4 % of administered dose"},
      {"measurement": "Mean urinary excretion of compound", "setting": "[4]; listed as levomilnacipran", "result": "58.4 % of administered dose and 58 % of administered dose"},
      {"measurement": "AUC(0-inf)", "setting": "[5]; [7]", "result": 16600, "unit": "ng·h/mL"},
      {"measurement": "AUC(0-t)", "setting": "[5]; [7]", "result": 16600, "unit": "ng·h/mL"},
      {"measurement": "Cmax", "setting": "[5]; [7]", "result": 8060, "unit": "ng/mL"},
      {"measurement": "Tmax", "setting": "[5]; [7]", "result": 0.5, "unit": "h"},
      {"measurement": "Share of circulating total radioactivity", "setting": "[5]; male rats, 50 mg/kg oral", "result": "about 60%"},
      {"measurement": "Mean urinary excretion of compound", "setting": "[6]", "result": "35.5 % of administered dose"}
    ]},
    {"compound": "CCN(CC)C(=O)C1(c2ccccc2)CC1CN", "note": "(stereo not drawn) [milnacipran]", "values": [
      {"measurement": "half-life (T1/2)", "setting": "[1]", "result": 8, "unit": "h"},
      {"measurement": "plasma protein binding", "setting": "plasma proteins", "result": 13, "unit": "%"}
    ]},
    {"compound": "CN(C)CC(c1ccc(O)cc1)C1(O)CCCCC1", "note": "(stereo not drawn) [desvenlafaxine]", "values": [
      {"measurement": "Urinary excretion as unchanged (parent) drug", "setting": "[1]", "result": 45, "unit": "%"},
      {"measurement": "half-life (T1/2)", "setting": "[1]", "result": 11, "unit": "h"},
      {"measurement": "plasma protein binding", "setting": "plasma proteins", "result": 30, "unit": "%"}
    ]},
    {"compound": "COc1ccc(C(CN(C)C)C2(O)CCCCC2)cc1", "note": "(stereo not drawn) [venlafaxine]", "values": [
      {"measurement": "half-life (T1/2)", "setting": "[1]", "result": 5, "unit": "h"},
      {"measurement": "plasma protein binding", "setting": "plasma proteins", "result": 27, "unit": "%"}
    ]}
  ]
}
